Experimental data as given in ChEMBL document CHEMBL1123938, “Synthesis and biological studies of iodinated (127/125I) derivatives of rhodamine 123” (1987).
Where “and” joins values, the source holds several entries; their conditions need not be identical. Equal values may be shown once.

Assays:
[1] = system: PC-3; assay: Extra cellular concentration of radiolabeled compound was determined in human prostate PC3 adenocarcinoma cells; format: functional, cell-based
Procedure, shortened: (§1)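 V79 Chinese hamster lung fibroblasts or human PC3 prostate adenocarcinoma cells, grown at 37 °C in MEM with 15% fetal calf serum. Log-phase cells were trypsinized and suspended at 2 × 10⁵/mL in calcium-free MEM, then preincubated 4 h at 37 °C on a roller. Carrier-free ¹²⁵I-labelled dihydrorhodamine derivative was added and incubated 2 h at 37 °C. Cell radioactivity was measured by microfuge; intracellular concentration was derived from Coulter-measured cell volumes.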

[2] = Ratio of pCi/cell cellular uptake to uCi/mL cellular uptake; format: functional
[3] = species: Cricetulus griseus; assay: Extra cellular concentration of radiolabeled compound was determined in chinese hamster V79 lung fibroblasts; format: functional; procedure, shortened: as §1

Structure (SMILES)	Concentration [1] [uCi ml-1]	Ratio [2]	Concentration [3] [uCi ml-1]
COC(=O)c1ccccc1C1c2cc(I)c(N)cc2Oc2c1cc(I)c(N)c2I (stereo unspecified)	1.15	0.152 and 0.348	1.3
COC(=O)c1ccccc1C1c2ccc(N)cc2Oc2c1ccc(N)c2I (stereo unspecified)	1.2		1.27
COC(=O)c1ccccc1C1c2cc(I)c(N)cc2Oc2c1ccc(N)c2I (stereo unspecified)	1.35		1.64
COC(=O)c1ccccc1C1c2ccc(N)cc2Oc2cc(N)c(I)cc21 (stereo unspecified)	0.937		0.956
COC(=O)c1ccccc1C1c2cc(I)c(N)cc2Oc2cc(N)c(I)cc21	0.883		0.97
